Bioassay records from PubChem BioAssay.
In the library only some 3.8% were active in any assay of this set; here they are far more common.
XiGFP reactiv: activators of X-chromosome reactivation in mouse fibroblasts; XiGFP mouse fibroblasts, % GFP-positive cells imaging, 3 d; cells co-treated with 5-aza-dC sensitizer; scaled so ellipticine positive control = 100%; activation, % at 7.58 µM; 360,000 tested, 0.055% active;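 active = mean normalized replicate activation at least 10% and every replicate at or above 10%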
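material = 68-5-11 XiGFP fibroblast line | medium = DMEM plus 5-aza-dC sensitizer | schedule = 3 days compound exposure | benchmarks = positive control ellipticine, 6 µM final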
SIRT5 block: blocks human SIRT5 desuccinylation of peptide; Purified SirT5, succinyl-peptide AMC, trypsin-coupled fluorescence; Q9NXA8; 330,000 tested, 1.1% active; AID 652115; inhibition, % at 15 µM; in the data active = inhibition above about 15%
Target sequence (Q9NXA8 whole entry, looked up): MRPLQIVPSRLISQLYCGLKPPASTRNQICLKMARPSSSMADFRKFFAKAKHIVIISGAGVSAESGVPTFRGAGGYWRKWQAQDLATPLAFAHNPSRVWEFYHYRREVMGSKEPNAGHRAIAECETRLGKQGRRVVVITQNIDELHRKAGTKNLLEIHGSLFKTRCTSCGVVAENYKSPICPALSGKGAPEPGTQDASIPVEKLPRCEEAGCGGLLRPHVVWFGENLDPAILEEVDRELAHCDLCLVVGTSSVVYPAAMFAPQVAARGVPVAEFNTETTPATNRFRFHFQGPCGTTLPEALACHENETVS
FN deposition inh: fibronectin deposition inhibition | AH1F fibroblasts, Alexa488-fibronectin deposition fluorescence, overnight | inhibition, % at 12.6 µM | 350,000 tested, 0.086% active;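 active = mean inhibition across replicates of 30% or more, regardless of how many single replicates reach that level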
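Material: AH1F fibroblast monolayer depositing Alexa488-labelled fibronectin into matrix | Input: 10000 AH1F cells/well | Medium: DMEM plus 2% serum, read in PBS | Reagent: Alexa488-fibronectin, 24 nM final in well | Compound dosing: One dose per compound, pinned | Schedule: 1 h adhesion, overnight exposure | Measured by: Fluorescence at 485 nm excitation, 525 nm emission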
DENV2 CPE: inhibitors of DENV2 cytopathic effect | 350,000 tested, 1.7% active | AID 651640 | DENV2-infected cells, cytopathic effect rescue, plate reader | CPE inhibition, % at 9.99 µM; in the data active = CPE inhibition above about 20%, passing the limit was not always enough; tested in BHK-21 cells
FGF22 binding: shifts melting point of recombinant human FGF22. Q9HCT0. recombinant FGF22 thermal shift, SYPRO orange fluorescence; percent of sucrose octasulfate shift, DMSO zero. activity (Tm shift, normalised), % at 9.99 µM. 340,000 tested, 1.5% active. AID 651658;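 active = mean Tm shift, scaled 0 neutral to 100 positive control, at about 1.3% or above, every replicate too, limit read from the data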
Target sequence (Q9HCT0 whole entry, looked up): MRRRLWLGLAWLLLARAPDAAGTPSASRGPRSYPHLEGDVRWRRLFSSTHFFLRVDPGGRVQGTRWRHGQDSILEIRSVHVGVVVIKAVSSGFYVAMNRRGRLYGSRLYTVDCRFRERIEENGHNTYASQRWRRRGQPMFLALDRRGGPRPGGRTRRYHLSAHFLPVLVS
ARNT-TACC3 inh: disrupts binding between human ARNT and TACC3; Q9Y6A5; AlphaScreen His-ARNT PAS-B/GST-TACC3 binding, luminescence; TACC3 fragment carries E629A point mutation; inhibition, % at 9.99 µM; 390,000 tested, 0.66% active; AID 623870;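 active = mean inhibition of replicates at least 50% and at least half of replicates each reaching 50%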
Of the large screens only hits and unclear results are named; the others gave an inactive call; ! = not active in a repeat.

Cc1ccc(S(=O)(=O)N(C)C[C@H]2OCCCC[C@H](C)Oc3ccc(NS(=O)(=O)c4ccc(Cl)cc4)cc3C(=O)N([C@@H](C)CO)C[C@H]2C)cc1	SIRT5 block 25.6, DENV2 CPE inconclusive
COC(=O)c1ccc(C2/C(=C(\O)c3cccc(OC)c3)C(=O)C(=O)N2CCCN(C)C)cc1 (configuration not stated)	ARNT-TACC3 inh 59
C[C@@H]1CN([C@@H](C)CO)C(=O)c2cc(NC(=O)Nc3ccc(F)cc3)ccc2O[C@@H](C)CCCCO[C@@H]1CN(C)Cc1ccc2c(c1)OCO2	none (no result: FN deposition inh)
C[C@@H]1CN([C@H](C)CO)C(=O)c2cc(NS(=O)(=O)c3cn(C)cn3)ccc2O[C@@H](C)CCCCO[C@H]1CN(C)S(=O)(=O)c1ccccc1	none
COc1ccccc1S(=O)(=O)N(C)C[C@@H]1Oc2cc(C#CCC(C)C)ccc2S(=O)(=O)N([C@H](C)CO)C[C@@H]1C	SIRT5 block 23!, DENV2 CPE inconclusive
O=C(COC(=O)c1ccc(S(=O)(=O)Nc2ccccc2)cc1)NCCC1=CCCCC1	FGF22 binding 43.6
CCCCNC(=O)C1C(c2ccc(C(F)(F)F)cc2)=Nc2ccccc2N1C(=O)c1cccc2ccccc12 (configuration not stated)	DENV2 CPE 28 (no result: SIRT5 block, ARNT-TACC3 inh)
COc1ccc(NC(=O)Nc2ccc3c(c2)C(=O)N([C@@H](C)CO)C[C@H](C)[C@H](CN(C)Cc2ccc(Cl)c(Cl)c2)OCCCC[C@@H](C)O3)cc1	none (no result: FN deposition inh)
C[C@H](CO)N1C[C@H](C)[C@@H](CN(C)C)Oc2ccc(NC(=O)Cc3ccccc3)cc2C1=O	none (no result: FN deposition inh)
CCOc1ccccc1NC(=O)C(OC(=O)c1ccc(NC(=O)CC#N)cc1)c1ccccc1 (configuration not stated)	none
C[C@H](CO)N1C[C@H](C)[C@@H](CN(C)C(=O)Nc2ccc3c(c2)OCO3)Oc2ccc(NC(=O)C3CC3)cc2C1=O	none (no result: FN deposition inh)
COc1ccc2c3c([nH]c2c1)[C@H](CO)N(C(=O)c1ccc(F)cc1)CC31CN(C(=O)Nc2cccc(F)c2)C1	none (no result: FN deposition inh, ARNT-TACC3 inh)
CCOCCCNC(=O)c1ccc2c(c1)ncn2C1CCCC1	none (no result: XiGFP reactiv, SIRT5 block, FN deposition inh, DENV2 CPE, FGF22 binding)
CC1C(=O)N(Cc2cn(CC3CCCCC3)nn2)CCS(=O)(=O)N1Cc1ccc(-c2ccc(Cl)c(Cl)c2)cc1 (configuration not stated)	DENV2 CPE 57 (no result: ARNT-TACC3 inh)
Cc1ccc(SCCNC(=S)Nc2ccc(C)c(C)c2)cc1	none (no result: XiGFP reactiv, SIRT5 block, DENV2 CPE, FGF22 binding, ARNT-TACC3 inh)
CCOC(=O)C1(CCc2ccccc2)CCN(C(=O)CCc2cnn(C)c2)CC1	FGF22 binding 44
C[C@H]1CN([C@@H](C)CO)C(=O)Cc2cc(NS(C)(=O)=O)ccc2O[C@H]1CN(C)Cc1ccc(Oc2ccccc2)cc1	none (no result: FN deposition inh)
CC(C)NC(=O)Nc1ccc2c(c1)CC(=O)N(C)C[C@H](C)[C@@H](CN(C)C(=O)OC(C)(C)C)O2	none (no result: SIRT5 block, DENV2 CPE, FGF22 binding, ARNT-TACC3 inh)
Cc1c(C(=O)N(Cc2ccccc2)C2CCS(=O)(=O)C2)oc2ccccc12 (configuration not stated)	SIRT5 block 15.7
CO[C@@H]1CN(C)C(=O)c2ccc(NC(=O)C3CC3)cc2OC[C@H](C)N(CC2CC2)C[C@H]1C	none (no result: SIRT5 block)
C[C@H](CO)N1C[C@H](C)[C@H](CN(C)CC2CC2)Oc2ccc(NS(=O)(=O)c3ccc(F)cc3)cc2CC1=O	none
COc1ccc(S(=O)(=O)Nc2ccc3c(c2)C(=O)N(C)C[C@H](OC)[C@H](C)CN[C@@H](C)CO3)cc1	none (no result: FGF22 binding)
COc1ccc(C(=O)C2CCCN(C(=O)COc3ccc(C(C)=O)cc3)C2)cc1F (configuration not stated)	FGF22 binding 44
C[C@@H]1CN([C@@H](C)CO)S(=O)(=O)c2ccc(C3=CCCC3)cc2O[C@@H]1CN(C)C(=O)C1CCC1	none (no result: FN deposition inh)
CC1CN(S(=O)(=O)c2ccc(CN3C(=O)c4cccnc4C3=O)s2)c2ccccc2O1 (configuration not stated)	SIRT5 block 23.5
O=C1C=C(O)c2[nH]c(=O)ccc2C1=O	ARNT-TACC3 inh 36
O=S(=O)(c1ccccc1)N1CCCCN2[C@H](CO)[C@@H](c3ccc(C#Cc4ccccc4)cc3)[C@@H]2C1	none (no result: XiGFP reactiv, FN deposition inh)
COC(=O)c1ccc(C2/C(=C(\O)c3cccc(OC)c3)C(=O)C(=O)N2CCCN2CCOCC2)cc1 (configuration not stated)	none (no result: DENV2 CPE)
CCCCC1=CC2=CC(=O)C(C)(OC(=O)CC)C(=O)C2=CN1CCc1c[nH]c2ccccc12 (configuration not stated)	DENV2 CPE 20
Cc1noc(C)c1NC(=O)Nc1ccc2c(c1)C(=O)N([C@H](C)CO)C[C@H](C)[C@@H](CN(C)C(=O)Nc1cccc3ccccc13)O2	DENV2 CPE inconclusive
Cn1cnc(S(=O)(=O)N2CC[C@H]3[C@H](CO)Nc4ccc(-c5ccccc5)cc4[C@H]32)c1	none
